According to ChEMBL document CHEMBL3600321, “Synthesis and antifungal evaluation of head-to-head and head-to-tail bisamidine compounds” (Bioorg Med Chem, 2015):
Active and inactive are the calls of the source. No cut-off for these calls is given here.

Experiments:
Cryptococcus neoformans = assay: Antifungal activity against Cryptococcus neoformans Cn18 (Serotype C) WTBF-106 by microbroth dilution method; assay type: functional
Method in brief: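 Microbroth dilution per the CLSI protocol, run in Sabouraud Dextrose Broth in place of RPMI. MIC values are geometric means of three independent assays.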

Nakaseomyces glabratus = assay: Antifungal activity against Candida glabrata ATCC 90030 WTBF-86 by microbroth dilution method; assay type: functional
Method in brief: (§1)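 CLSI microbroth dilution in RPMI 1640 with L-glutamine. MIC values are geometric means of three independent assays.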

Pichia kudriavzevii = assay: Antifungal activity against Candida krusei WTBF-51 by microbroth dilution method; assay type: functional
[1] = Metabolic stability in liver microsomes (unknown origin); assay type: ADME
Candida albicans [2] = assay: Binding affinity to DNA in Candida albicans WTBF-50 at 4 x MIC after 30 mins by Syto9 dye-based fluorescence microscope with DAPI filter analysis
Method in brief: (§2)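 An exponential C. albicans culture was treated for 30 min with bisamidine at 4× MIC or with 33 μM Syto9. Fluorescence microscopy used the DAPI channel for the bisamidine and the GFP channel for Syto9, at 400× magnification.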

Candida albicans [3] = assay: Binding affinity to DNA in Candida albicans WTBF-50 at 4 x MIC after 30 mins by Syto9 dye-based fluorescence microscope with GFP filter analysis; method in brief: as §2
Candida albicans [4] = assay: Antifungal activity against Candida albicans WTBF-50 by microbroth dilution method; assay type: functional; method in brief: as §1
Candida parapsilosis = assay: Antifungal activity against Candida parapsilosis ATCC 90018 WTBF-88 by microbroth dilution method; assay type: functional; settings: Lodderomyces parapsilosis; method in brief: as §1
HeLa = assay: Cytotoxicity against human HeLa cells assessed as cell viability after 72 hrs by MTS assay; assay type: cell-based
Candida albicans [5] = assay: Ratio of IC50 for inhibition of RNA biosynthesis in Candida albicans WTBF-50 by [3H]-uridine incorporation assay to IC50 for inhibition of DNA and RNA biosynthesis in Candida albicans WTBF-50 by [3H]-adenine incorporation assay; assay type: functional
Method in brief: (§3)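 The ratio was formed from IC50 values of the 3H-precursor incorporation assay: C. albicans at OD600 of about 1 in RPMI, serial compound dilutions, 10 μCi/ml final label, 90 min at 37 °C. TCA precipitate was scintillation-counted, triplicates were run, and IC50 came from a four-parameter fit.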

Candida albicans [6] = assay: Ratio of IC50 for inhibition of cell wall biosynthesis in Candida albicans WTBF-50 by [3H]-glucosamine incorporation assay to IC50 for inhibition of DNA and RNA biosynthesis in Candida albicans WTBF-50 by [3H]-adenine incorporation assay; assay type: functional; method in brief: as §3
Candida albicans [7] = assay: Fungicidal activity against Candida albicans WTBF-50 assessed as decrease in number of viable cells measured within 4 to 24 hrs; assay type: functional, organism-based
Method in brief: (§4)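 C. albicans was grown in RPMI at 37 °C to OD600 of about 1. […] Samples taken at intervals were serially diluted and plated on Sabouraud agar, and cfu/ml was counted.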

Candida albicans [8] = assay: Fungicidal activity against Candida albicans WTBF-50 assessed as log10 reduction in CFU/ml at 4 x MIC measured within 4 hrs; assay type: functional; method in brief: as §4
Candida albicans [9] = assay: Fungicidal activity against Candida albicans WTBF-50 assessed as inhibition of RNA biosynthesis after 90 mins by [3H]-uridine incorporation assay; assay type: functional, organism-based
Method in brief: (§5)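 C. albicans was grown in RPMI at 37 °C to OD600 of about 1, then mixed with 2-fold serial dilutions of compound and one 3H precursor at 10 μCi/ml final. Incubation ran 90 min at 37 °C, about one doubling. TCA precipitate was filter-collected and scintillation-counted. Each concentration was tested in triplicate. Incorporation relative to untreated control was fitted with a four-parameter curve to give the IC50.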

Candida albicans [10] = assay: Fungicidal activity against Candida albicans WTBF-50 assessed as inhibition of cell wall biosynthesis after 90 mins by [3H]-glucosamine incorporation assay; assay type: functional, organism-based; method in brief: as §5
Candida albicans [11] = assay: Fungicidal activity against Candida albicans WTBF-50 assessed as inhibition of protein biosynthesis after 90 mins by [3H]-leucine incorporation assay; assay type: functional, organism-based; method in brief: as §5
Candida albicans [12] = assay: Fungicidal activity against Candida albicans WTBF-50 assessed as inhibition of DNA and RNA biosynthesis after 90 mins by [3H]-adenine incorporation assay; assay type: functional, organism-based; method in brief: as §5
Candida albicans [13] = assay: Fungicidal activity against Candida albicans WTBF-50 assessed as log10 reduction in CFU/ml at 1 x MIC measured within 4 hrs; assay type: functional; method in brief: as §4
Candida albicans [14] = assay: Fungicidal activity against Candida albicans WTBF-50 assessed as inhibition of lipid biosynthesis after 90 mins by [3H]-acetate incorporation assay; assay type: functional, organism-based; method in brief: as §5
Candida albicans [15] = assay: Fungicidal activity against Candida albicans WTBF-50 assessed as log10 reduction in CFU/ml at 2 x MIC measured within 24 hrs; assay type: functional; method in brief: as §4
Candida albicans [16] = assay: Fungicidal activity against Candida albicans WTBF-50 assessed as log10 reduction in CFU/ml at 1 x MIC measured within 24 hrs; assay type: functional; method in brief: as §4

Structure (SMILES) | MIC (Cryptococcus neoformans) [µg/mL] | MIC (Nakaseomyces glabratus) [µg/mL] | MIC (Pichia kudriavzevii) [µg/mL] | Stability [1] | MIC (Candida albicans [4]) [µg/mL] | MIC (Candida parapsilosis) [µg/mL] | CC50 (HeLa) [µg/mL] | Ratio IC50 (Candida albicans [5]) | Ratio IC50 (Candida albicans [6]) | Activity (Candida albicans [7]) | Activity (Candida albicans [8]) [log10CFU/ml] | IC50 (Candida albicans [9]) [µg/mL] | IC50 (Candida albicans [10]) [µg/mL] | IC50 (Candida albicans [11]) [µg/mL] | IC50 (Candida albicans [12]) [µg/mL] | IC50 (Candida albicans [14]) [µg/mL] | other results
O=C(O)C(F)(F)F.c1cc2cc(-c3ccc(-c4cc5ccc(C6=NCCN6)cc5[nH]4)cc3)[nH]c2cc1C1=NCCN1 | 2 | 0.25 | 4 | Stable | 10.1 | 0.63 | 32.5 |  |  |  |  |  |  |  |  |  | Activity (Candida albicans [2]): Active; Activity (Candida albicans [3]): Active
O=C(O)C(F)(F)F.c1cc2cc(-c3ccc(-c4cc5ccc(C6=NCCCN6)cc5[nH]4)cc3)[nH]c2cc1C1=NCCCN1 | 0.08 | 0.06 | 0.13 | Stable | 0.25 | 0.1 | 4 | 30 | 59 | Dose-dependent effect | >3 | 0.32 | 0.59 | 0.59 | 0.01 | ≥ 2 | Activity (Candida albicans [13]): 3 log10CFU/ml
CC(=O)O.c1cc2cc(-c3ccc(-c4c[nH]c5cc(C6=NCCCN6)ccc45)cc3)[nH]c2cc1C1=NCCCN1 | 0.98 | 0.06 | 0.25 | Stable | 0.25 | 0.16 | 2.4 | 30 | 43.5 | Dose-dependent effect | >3 | 0.56 | 0.87 | 0.86 | 0.02 | ≥ 2 | Activity (Candida albicans [15]): 4 log10CFU/ml; Activity (Candida albicans [16]): 1 log10CFU/ml
